Laboratory results: ChEMBL document CHEMBL3763093, “The molecular structure of thio-ether fatty acids influences PPAR-dependent regulation of lipid metabolism” (Bioorg Med Chem, 2016)
Activity calls are given as the source filed them. The calls are words filed in the database; no cut-off is given here.

Columns and labels:
[1] = Effect on fatty acid composition in human myotubes assessed as intracellular TTA level at 10 uM after 96 hrs; type: functional
Summary of the method: (§1)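 Differentiated human myotubes (7 days) treated 96 h with 10 or 30 μM compound or DMSO 0.1% (two controls). Cells washed, harvested, lipids extracted and methylated (methanol, sulfuric acid, 90 °C, 1 h); FA methyl esters quantified by GC with C21:0 internal standard, peaks confirmed by standards and GC/MS; values as mol % of intracellular fatty acids.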

[2] = Effect on fatty acid composition in human myotubes assessed as intracellular tTTA level at 10 uM after 96 hrs; type: functional; summary of the method: as §1
[3] = Effect on fatty acid composition in human myotubes assessed as intracellular TTA level at 30 uM after 96 hrs; type: functional; summary of the method: as §1
[4] = Effect on fatty acid composition in human myotubes assessed as intracellular tTTA level at 30 uM after 96 hrs; type: functional; summary of the method: as §1
[5] = Effect on fatty acid composition in human myotubes assessed as intracellular SFA level at 10 uM after 96 hrs (Rvb= 31.41%); type: functional; summary of the method: as §1
[6] = Effect on fatty acid composition in human myotubes assessed as intracellular MUFA level at 10 uM after 96 hrs (Rvb= 49.95%); type: functional; summary of the method: as §1
[7] = Effect on fatty acid composition in human myotubes assessed as intracellular PUFA n-3 level at 10 uM after 96 hrs (Rvb= 5.16%); type: functional; summary of the method: as §1
[8] = Effect on fatty acid composition in human myotubes assessed as intracellular PUFA n-6 level at 10 uM after 96 hrs (Rvb= 11.46%); type: functional; summary of the method: as §1
[9] = Effect on fatty acid composition in human myotubes assessed as intracellular PUFA n-9 level at 10 uM after 96 hrs (Rvb= 1.89%); type: functional; summary of the method: as §1
[10] = Effect on fatty acid composition in human myotubes assessed as intracellular SFA level at 30 uM after 96 hrs (Rvb= 31.41%); type: functional; summary of the method: as §1
[11] = Effect on fatty acid composition in human myotubes assessed as intracellular MUFA level at 30 uM after 96 hrs (Rvb= 49.95%); type: functional; summary of the method: as §1
[12] = Effect on fatty acid composition in human myotubes assessed as intracellular PUFA n-3 level at 30 uM after 96 hrs (Rvb= 5.16%); type: functional; summary of the method: as §1
[13] = Effect on fatty acid composition in human myotubes assessed as intracellular PUFA n-6 level at 30 uM after 96 hrs (Rvb= 11.46%); type: functional; summary of the method: as §1
[14] = Effect on fatty acid composition in human myotubes assessed as intracellular PUFA n-9 level at 30 uM after 96 hrs (Rvb= 1.89%); type: functional; summary of the method: as §1
[15] = Effect on fatty acid composition in human myotubes assessed as change in intracellular SFA level at 10 uM after 96 hrs relative to DMSO control; type: functional; summary of the method: as §1
[16] = Effect on fatty acid composition in human myotubes assessed as change in intracellular SFA level at 30 uM after 96 hrs relative to DMSO control; type: functional; summary of the method: as §1
[17] = Effect on fatty acid composition in human myotubes assessed as change in intracellular MUFA level at 10 uM after 96 hrs relative to DMSO control; type: functional; summary of the method: as §1
[18] = Effect on fatty acid composition in human myotubes assessed as change in intracellular MUFA level at 30 uM after 96 hrs relative to DMSO control; type: functional; summary of the method: as §1
Homo sapiens [19] = species on record: Homo sapiens; assay: Induction of fatty acid oxidation in human myotubes using [14C]oleic acid as substrate preincubated for 96 hrs followed by substrate addition incubated for 4 hrs by liquid scintillation analysis; type: functional
Summary of the method: (§2)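 Myotubes differentiated 7 days were pretreated 96 h with 10 or 30 μM compound, 10 nM GW501516 or DMSO 0.1%, then given [1-14C]oleic acid (0.5 μCi/mL, 100 μM) in DPBS with HEPES 10 mM and L-carnitine 1 mM, 4 h at 37 °C. Trapped CO2 and cell-associated label counted by scintillation; uptake = CO2 + CA; Bradford protein; % of DMSO basal; n = 8–15.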

Homo sapiens [20] = species on record: Homo sapiens; assay: Effect on intracellular [14C]oleic acid uptake in human myotubes at 10 to 30 uM preincubated for 96 hrs followed by substrate addition incubated for 4 hrs by liquid scintillation analysis; type: functional, cell-based; summary of the method: as §2
[21] = target: T1, Peroxisome proliferator-activated receptor (Homo sapiens) (UniProt P37231+Q07869+Q03181); assay: Agonist activity at PPAR in human myotubes assessed as ANGPTL4 mRNA expression at 30 uM after 96 hrs by qPCR analysis relative to control
Summary of the method: (§3)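 Myotubes from satellite cells of abdominal muscle biopsies of healthy donors, differentiated 7 days, then exposed 96 h to test lipids (30 μM) vs DMSO 0.1%. Total RNA isolated (RIN ≥7), reverse transcribed, real-time PCR with gene-specific primers; expression expressed relative to DMSO control.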

[22] = target: T1, Peroxisome proliferator-activated receptor (Homo sapiens); assay: Agonist activity at PPAR in human myotubes assessed as FABP3 mRNA expression at 30 uM after 96 hrs by qPCR analysis relative to control; summary of the method: as §3
[23] = target: T1, Peroxisome proliferator-activated receptor (Homo sapiens); assay: Agonist activity at PPAR in human myotubes assessed as CD36 mRNA expression at 30 uM after 96 hrs by qPCR analysis relative to control; summary of the method: as §3
[24] = target: T1, Peroxisome proliferator-activated receptor (Homo sapiens); assay: Agonist activity at PPAR in human myotubes assessed as CPT1A mRNA expression at 30 uM after 96 hrs by qPCR analysis relative to control; summary of the method: as §3
[25] = Effect on protein level in human myotubes at 10 to 30 uM; type: ADME
[26] = Effect on total fatty acid level in human myotubes assessed as per mg of protein at 10 to 30 uM; type: ADME
[27] = Effect on fatty acid composition in human myotubes assessed as intracellular dTTA level at 10 uM after 96 hrs; type: functional; summary of the method: as §1
[28] = Effect on fatty acid composition in human myotubes assessed as intracellular SFA level at 10 uM after 96 hrs (Rvb= 36.16%); type: functional; summary of the method: as §1
[29] = Effect on fatty acid composition in human myotubes assessed as intracellular MUFA level at 10 uM after 96 hrs (Rvb= 41.04%); type: functional; summary of the method: as §1
[30] = Effect on fatty acid composition in human myotubes assessed as intracellular PUFA n-3 level at 10 uM after 96 hrs (Rvb= 7.47%); type: functional; summary of the method: as §1
[31] = Effect on fatty acid composition in human myotubes assessed as intracellular PUFA n-6 level at 10 uM after 96 hrs (Rvb= 13.41%); type: functional; summary of the method: as §1
[32] = Effect on fatty acid composition in human myotubes assessed as intracellular PUFA n-9 level at 10 uM after 96 hrs (Rvb= 1.78%); type: functional; summary of the method: as §1
[33] = Effect on fatty acid composition in human myotubes assessed as intracellular dTTA level at 30 uM after 96 hrs; type: functional; summary of the method: as §1
[34] = Effect on fatty acid composition in human myotubes assessed as intracellular SFA level at 30 uM after 96 hrs (Rvb= 36.16%); type: functional; summary of the method: as §1
[35] = Effect on fatty acid composition in human myotubes assessed as intracellular MUFA level at 30 uM after 96 hrs (Rvb= 41.04%); type: functional; summary of the method: as §1
[36] = Effect on fatty acid composition in human myotubes assessed as intracellular PUFA n-3 level at 30 uM after 96 hrs (Rvb= […]); type: functional; summary of the method: as §1
[37] = Effect on fatty acid composition in human myotubes assessed as intracellular PUFA n-6 level at 30 uM after 96 hrs (Rvb= 13.41%); type: functional; summary of the method: as §1
[38] = Effect on fatty acid composition in human myotubes assessed as intracellular PUFA n-9 level at 30 uM after 96 hrs (Rvb= 1.78%); type: functional; summary of the method: as §1
[39] = Induction of fatty acid oxidation in human myotubes using [14C]oleic acid as substrate at 30 uM preincubated for 96 hrs followed by substrate addition incubated for 4 hrs by liquid scintillation analysis relative to control; type: functional; summary of the method: as §2

CCCCCCC#CCCCCCCSCC(=O)OC[C@@H](O)COP(=O)([O-])OCC[N+](C)(C)C
Activity [1]: 0.43 mol%
Activity [2]: 2.16 mol%
Activity [3]: 1.02 mol%
Activity [4]: 4.15 mol%
Activity [5]: 32.02 mol%
Activity [6]: 46.19 mol%
Activity [7]: 5.18 mol%
Activity [8]: 12.4 mol%
Activity [9]: 1.48 mol%
Activity [10]: 33.52 mol%
Activity [11]: 40.64 mol%
Activity [12]: 5.68 mol%
Activity [13]: 13.42 mol%
Activity [14]: 1.41 mol%
Activity [15]: 0.7%
Activity [16]: 4.5%
Activity [17]: -21.3%
Activity [18]: -13.1%
Activity (Homo sapiens [19]): Dose-dependent effect
Activity (Homo sapiens [20]): inactive
fold change (FC) [21]: 25
Activity [22]: Active
Activity [23]: Active
fold change (FC) [24]: < 7
Activity [25]: Non-toxic
Activity [26]: Non-toxic

CCCCCCCCCCCCCCSCC(=O)O [TETRADECYLTHIOACETIC ACID]
Activity [1]: 13.02 mol%
Activity [27]: 1.11 mol%
Activity [28]: 26.24 mol%
Activity [29]: 35.09 mol%
Activity [30]: 7.86 mol%
Activity [31]: 14.34 mol%
Activity [32]: 2.2 mol%
Activity [3]: 31.81 mol%
Activity [33]: 1.28 mol%
Activity [34]: 18.25 mol%
Activity [35]: 28.44 mol%
Activity [36]: 6.62 mol%
Activity [37]: 11.78 mol%
Activity [38]: 1.73 mol%
Activity [15]: -27.2%
Activity [16]: -49.4%
Activity [17]: -14.6%
Activity [18]: -30.8%
Activity (Homo sapiens [19]): Dose-dependent effect
Activity (Homo sapiens [20]): inactive
fold change (FC) [39]: 3
fold change (FC) [21]: < 20
Activity [22]: Active
Activity [23]: Active
fold change (FC) [24]: 5
Activity [25]: Non-toxic
Activity [26]: Non-toxic
